# From PubChem BioAssay
# SR-BI DiI inh = blocks mouse SR-BI lipid uptake from DiI-HDL | Q61009 | ldlA[mSR-BI] CHO cells, DiI-HDL uptake fluorescence, 3 h | inhibition, % at 12.5 µM | actives 0.96% (n = 320,000) | AID 488896;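 active = mean replicate inhibition of at least 70% and a set share of replicates each scoring 70 or more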;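 note: 0% = median of neutral control wells and 100% = median of positive control wells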
# Target sequence (Q61009 whole entry, looked up): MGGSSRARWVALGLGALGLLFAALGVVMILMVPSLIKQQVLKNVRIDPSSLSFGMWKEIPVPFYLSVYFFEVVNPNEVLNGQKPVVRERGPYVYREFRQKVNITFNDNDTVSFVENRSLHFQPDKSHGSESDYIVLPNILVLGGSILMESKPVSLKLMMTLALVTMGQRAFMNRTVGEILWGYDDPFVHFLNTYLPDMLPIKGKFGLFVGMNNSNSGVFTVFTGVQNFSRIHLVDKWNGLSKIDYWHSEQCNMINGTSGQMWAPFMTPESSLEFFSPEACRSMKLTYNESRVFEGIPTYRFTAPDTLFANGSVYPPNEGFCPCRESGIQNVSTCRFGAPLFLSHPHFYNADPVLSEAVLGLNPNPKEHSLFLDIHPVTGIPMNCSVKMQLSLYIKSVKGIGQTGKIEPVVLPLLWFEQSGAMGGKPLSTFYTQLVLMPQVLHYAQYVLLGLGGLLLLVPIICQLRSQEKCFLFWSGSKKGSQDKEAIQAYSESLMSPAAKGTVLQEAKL
# Glyco luc inh = N-linked glycosylation inhibition; D54 ERlucT glycosylation luciferase reporter, 24 h; percent of 100 nM tunicamycin response; reporter increase, % at 12.5 µM; actives 0.23% (n = 360,000); AID 588692;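 active = mean luciferase reporter signal, scaled so untreated is 0 and the glycosylation-blocking control 100, at or above a set limit in every replicate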;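 note: luciferase carries N-glycosylation sites so blocking glycosylation raises the light; 0% = median of neutral control wells and 100% = median of 100 nM tunicamycin wells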
# SR-BI DiI-HDL act = enhances SR-BI lipid uptake from DiI-HDL; AID 504775; activation, % at 12.5 µM; CHO ldlA[mSR-BI] cells, DiI-HDL uptake fluorescence, 3 h; 100 = double the neutral-control signal; actives 0.096% (n = 320,000);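 active = mean replicate activation of at least 60% and every replicate at or above 60%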;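 note: 0% = median plate neutral-control signal and 100% = twice that signal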
#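 Assay system: LDL receptor-deficient CHO ldlA cells overexpressing murine SR-BI / Medium: BSA-supplemented, HEPES-buffered Ham's F12, pH 7.4 / Probe or stimulus: DiI-labelled HDL at 10 µg/mL final / Timing: compound with DiI-HDL co-incubation, 3 h at 37 °C / Technique: bottom-read cell fluorescence after medium removal, ex 550/em 595 nm / Measure: HDL uptake via cellular fluorescence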
# Env fusion inh = blocks HIV Env-driven cell-cell fusion | inhibition, % at 12.3 µM | HeLa-JRFL Env/CEM21 cell fusion, luciferase | actives 1.1% (n = 360,000);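 active = mean replicate inhibition score of at least 50 and every replicate individually at or above 50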;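 note: 0% = plate neutral controls and 100% = maraviroc near 300 nM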
# PglD inh = inhibitors of Campylobacter jejuni PglD acetyltransferase. inhibition, % at 12.5 µM. AID 602405. purified PglD enzyme, DTNB colorimetric CoA detection. actives 0.098% (n = 360,000); in the data active = inhibition above about 16%, passing the limit was not always enough
# Rtt109 HAT inh = inhibitors of Candida albicans Rtt109/Vps75 histone acetyltransferase; purified Rtt109/Vps75, ThioGlo CoA-SH fluorescence, 4 h; actives 0.16% (n = 330,000); inhibition, % at 34.9 µM;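 active = inhibition of at least 50% in every replicate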
# * = called active by the depositor; nt = not tested or not shown; [ ] = remark or other dose. Shown are actives, neighbours in structure and some others; about 1.9% of the full set was active somewhere.
SMILES,SR-BI DiI inh,Glyco luc inh,SR-BI DiI-HDL act,Env fusion inh,PglD inh,Rtt109 HAT inh
C[C@@H]1CN([C@H](C)CO)C(=O)c2cc(NS(C)(=O)=O)ccc2O[C@@H]1CN(C)S(=O)(=O)c1cccs1,nt,nt,nt,nt,-3,nt
CC1(C(=O)N2CCC(CO)(Cc3cccc(C(F)(F)F)c3)CC2)CC1,85*,0,-85,4,9,-2
C[C@@H]1CN([C@@H](C)CO)C(=O)c2cccc(NS(=O)(=O)c3cn(C)cn3)c2O[C@H]1CN(C)C(=O)Nc1ccc2c(c1)OCO2,nt,nt,nt,nt,-1,nt
CC1(C)CC2CC(C)(CN2S(=O)(=O)c2cccc(C(=O)OCC(=O)NC(N)=O)c2)C1 (stereo not given),-15,-3,15,91*,1,0
C[C@@H]1CN([C@@H](C)CO)C(=O)c2cc(C#CCN(C)C)cnc2O[C@@H]1CN(C)C(=O)c1cccnc1,nt,nt,nt,-18[16.7 µM],0,nt
Cc1noc(C)c1S(=O)(=O)N(C)C[C@@H]1OCCCC[C@@H](C)Oc2ccc(NC(=O)Nc3ccc(C(F)(F)F)cc3)cc2C(=O)N([C@H](C)CO)C[C@H]1C,nt,nt,nt,83*[16.7 µM],-2,nt
Cc1csc2ncnc(N3CCN(S(=O)(=O)c4cccc(C(F)(F)F)c4)CC3)c12,-50,-6,50,57*,0,2
O=[N+]([O-])c1ccc(Cl)cc1N/N=C/c1ccncc1,8,0,-8,3,-7,5
CC(C)(Sc1ccc(CCN(CCCCC2CCCCC2)C(=O)NC2CCCCC2)cc1)C(=O)O,-7,2,7,57*,-4,24
C[C@@H]1CN([C@@H](C)CO)C(=O)c2cc(C3=CCCC3)cnc2O[C@@H]1CN(C)Cc1ccc(C(=O)O)cc1,nt,nt,nt,60*[16.7 µM],-2,nt
O=C1/C(=C\c2cccc(O)c2O)SC(=S)N1Cc1ccccc1,133*,-1,-133,11,-1,-1
C[C@@H]1CN([C@H](C)CO)C(=O)c2cccc(NS(=O)(=O)c3cccs3)c2O[C@@H]1CN(C)Cc1ccc(C(F)(F)F)cc1,nt,nt,nt,84*[16.7 µM],-2,nt
CC(C)NC(=O)N(C)C[C@H]1Oc2cc(-c3cncnc3)ccc2S(=O)(=O)N([C@@H](C)CO)C[C@@H]1C,nt,nt,nt,-51[16.7 µM],-1,nt
COc1ccc(C)cc1NC(=O)Nc1cnccn1,-6,20,6,-13,nt,-3
CNC[C@@H]1Oc2ccc(NS(=O)(=O)c3ccc(Cl)cc3)cc2CC(=O)N([C@@H](C)CO)C[C@@H]1C,nt,nt,nt,nt,-3,nt
CCCc1cn(CC[C@@H]2CC[C@H](NC(=O)Cc3cccnc3)[C@@H](CO)O2)nn1,nt,nt,nt,0[16.7 µM],0,nt
CCCC#Cc1ccc2c(c1)O[C@@H](CN(C)C(=O)c1ccccn1)[C@@H](C)CN([C@H](C)CO)S2(=O)=O,nt,nt,nt,22[16.7 µM],1,nt
CCOC(=O)Nc1cc(C(=O)OCC)c(C)nc1C,-10,2,10,nt,nt,5
COc1ccc(CCNC(=O)c2ccc(N(C)S(=O)(=O)c3ccc(C)cc3)cc2)cc1OC,74*,-3,-74,14,-3,6
O=C(NCc1ccc(F)cc1)[C@@H]1[C@@H](CO)[C@@H]2Cn3c(cccc3=O)[C@H]1N2,nt,nt,nt,nt,2,nt
COc1ccc(OC)c2c1sc(=NC(=O)C(C)(C)C)n2C,-26,1,26,-10,-3,-9
COc1cccc(S(=O)(=O)N[C@H]2CC[C@@H](CCn3cc(-c4ccccn4)nn3)O[C@@H]2CO)c1,nt,nt,nt,-1[16.7 µM],0,nt
CN(C)CCCNc1c2c(nc3ccccc13)CCC2,-19,30*,19,2,3,-3
CCN(C[C@H]1N[C@@](CC)(C(=O)OC)[C@H]2C(=O)N(Cc3ccccc3)C(=O)[C@@H]12)S(=O)(=O)c1ccc(C)cc1,nt,-1,nt,81*,7,3
N#C/C(=C\c1ccncc1)c1nc2ccccc2[nH]1,9,6,-9,-4,nt,-10
CCC(C)NC(=O)CSc1nnc(-c2cc(-c3ccc(C)cc3)nc3ccccc23)n1N (stereo not given),86*,1,-86,nt,0,7
Cc1ccc(S(=O)(=O)N(C)C[C@@H]2Oc3ccc(NC(=O)Cc4ccccc4)cc3CC(=O)N([C@H](C)CO)C[C@@H]2C)cc1,nt,nt,nt,77*[16.7 µM],7,nt
O=C(NCC[C@@H]1CC[C@@H](NS(=O)(=O)Cc2ccccc2)[C@@H](CO)O1)C1CCC1,nt,nt,nt,-12[16.7 µM],5,nt
CC1(Cc2ccc(Cl)cc2)C(=O)Nc2ccc(-c3cccnc3)cc21 (stereo not given),nt,-12,nt,69*,-5,nt
COc1cccc(C#Cc2ccc([C@H]3[C@@H](CO)N(C(=O)C4CCCC4)[C@H]3C#N)cc2)c1,nt,nt,nt,69*[16.7 µM],nt,nt
